Measurements published in ChEMBL document CHEMBL1687750, “Nonclinical pharmacokinetics of oseltamivir and oseltamivir carboxylate in the central nervous system” (Antimicrob Agents Chemother, 2009).

Assays:
[1] = Cmax in perfused Sprague-Dawley rat cerebrospinal fluid at 30 mg/kg, iv; type: ADME, organism-based; set-up: dose 30 mg/kg, route intravenous
How it was run: (§1)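 Nonfasted adult rats received 30 mg/kg in aqueous 0.9% NaCl (pH 4.0) by slow tail-vein injection over 20–30 s. Groups were sampled at 5 min and 0.25, 0.5, 1, 2, 4 and 8 h, with 4–5 rats per time point, under terminal isoflurane. Blood was taken by heart puncture and CSF from the cisterna magna. Brains were homogenized either unperfused or after transcardial saline perfusion. Samples were assayed by LC-MS/MS, and pooled composite data were analyzed noncompartmentally.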

[2] = Permeability from […] of Spodoptera frugiperda Sf9 cells over expressing human BCRP1; type: ADME, cell-based
How it was run: (§2)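 Membrane vesicles (20–50 µg) from insect cells expressing recombinant human BCRP1, MRP1 or MRP3 were prewarmed at 37°C. They were incubated for 60 s at 37°C with 14C-oseltamivir (3.8 µM) or OC (3.1 µM), with or without 5 mM ATP, in sucrose/KNO3/Mg(NO3)2/HEPES-Tris pH 7.4. The reaction was stopped with ice-cold buffer containing taurocholate, followed by rapid nitrocellulose filtration and scintillation counting. Determinations were in triplicate.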

[3] = […] of Spodoptera frugiperda Sf9 cells over expressing human MRP1; type: ADME, cell-based; how it was run: as §2
[4] = Permeability from […] of Spodoptera frugiperda Sf9 cells over expressing human MRP3; type: ADME, cell-based; how it was run: as §2
[5] = Cmax in non-perfused Sprague-Dawley rat plasma at 30 mg/kg, iv; type: ADME, organism-based; set-up: dose 30 mg/kg, route intravenous; how it was run: as §1
[6] = Cmax in non-perfused Sprague-Dawley rat cerebrospinal fluid at 30 mg/kg, iv; type: ADME, organism-based; set-up: dose 30 mg/kg, route intravenous; how it was run: as §1
[7] = Cmax in non-perfused Sprague-Dawley rat brain at 30 mg/kg, iv; type: ADME, organism-based; set-up: dose 30 mg/kg, route intravenous; how it was run: as §1
[8] = Cmax in perfused Sprague-Dawley rat plasma at 30 mg/kg, iv; type: ADME, organism-based; set-up: dose 30 mg/kg, route intravenous; how it was run: as §1
[9] = Cmax in perfused Sprague-Dawley rat brain at 30 mg/kg, iv; type: ADME, organism-based; set-up: dose 30 mg/kg, route intravenous; how it was run: as §1
[10] = Terminal half life in non-perfused Sprague-Dawley rat plasma at 30 mg/kg, iv; type: ADME, organism-based; set-up: dose 30 mg/kg, route intravenous; conditions: read-out: beta t1/2 (converted)
How it was run: (§3)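 Nonfasted Sprague-Dawley rats given 30 mg/kg i.v. in 0.9% NaCl pH 4.0 by tail vein over 20–30 s. Terminal sampling under isoflurane at 5 min, 0.25, 0.5, 1, 2, 4 and 8 h (4–5 rats/time): plasma, CSF, and brain homogenate, with or without saline perfusion. LC-MS/MS. t1/2, Vss and ratios from noncompartmental analysis of pooled composite concentrations.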

[11] = Terminal half life in non-perfused Sprague-Dawley rat cerebrospinal fluid at 30 mg/kg, iv; type: ADME, organism-based; set-up: dose 30 mg/kg, route intravenous; conditions: read-out: beta t1/2 (converted); how it was run: as §3
[12] = Terminal half life in non-perfused Sprague-Dawley rat brain at 30 mg/kg, iv; type: ADME, organism-based; set-up: dose 30 mg/kg, route intravenous; conditions: read-out: beta t1/2 (converted); how it was run: as §3
[13] = Terminal half life in perfused Sprague-Dawley rat plasma at 30 mg/kg, iv; type: ADME, organism-based; set-up: dose 30 mg/kg, route intravenous; conditions: read-out: beta t1/2 (converted); how it was run: as §3
[14] = Terminal half life in perfused Sprague-Dawley rat cerebrospinal fluid at 30 mg/kg, iv; type: ADME, organism-based; set-up: dose 30 mg/kg, route intravenous; conditions: read-out: beta t1/2 (converted); how it was run: as §3
[15] = Terminal half life in perfused Sprague-Dawley rat brain at 30 mg/kg, iv; type: ADME, organism-based; set-up: dose 30 mg/kg, route intravenous; conditions: read-out: beta t1/2 (converted); how it was run: as §3
[16] = Cmax in perfused Sprague-Dawley rat plasma at 1000 mg/kg, po; type: ADME, organism-based; set-up: dose 1000 mg/kg, route oral
How it was run: (§4)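 Oseltamivir phosphate was given by oral gavage at 1,000 mg/kg free base. Sampling was at 1, 2, 4, 6 and 8 h, with 4 rats per time point, under terminal isoflurane. Blood was taken by cardiac puncture and CSF from the cisterna magna. Brains were perfused transcardially with saline before homogenization. Samples were quantified by LC-MS/MS, with noncompartmental analysis of pooled composite data giving AUC0-8 h and concentration ratios.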

[17] = Cmax in perfused Sprague-Dawley rat cerebrospinal fluid at 1000 mg/kg, po; type: ADME, organism-based; set-up: dose 1000 mg/kg, route oral; how it was run: as §4
[18] = Cmax in perfused Sprague-Dawley rat brain at 1000 mg/kg, po; type: ADME, organism-based; set-up: dose 1000 mg/kg, route oral; how it was run: as §4
[19] = AUC (0 to 8 hrs) ratio in brain to plasma in perfused Sprague-Dawley rat at 1000 mg/kg, po; type: ADME, organism-based; set-up: dose 1000 mg/kg, route oral; conditions: brain and plasma, read-out: Ratio AUC; how it was run: as §4
[20] = AUC (0 to 8 hrs) ratio in cerebrospinal fluid to brain in perfused Sprague-Dawley rat at 1000 mg/kg, po; type: ADME, organism-based; set-up: dose 1000 mg/kg, route oral; conditions: in vivo; how it was run: as §4
Brain [21] = test: Ratio of AUC (0 to infinity) after iv dose to AUC (0 to 8 hrs) after po dose in perfused Sprague-Dawley rat brain at 1000 mg/kg; type: ADME, organism-based; set-up: dose 1000 mg/kg, route oral; conditions: in vivo
How it was run: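 Sprague-Dawley rats, nonfasted. i.v.: 30 mg/kg in 0.9% NaCl pH 4.0, slow tail-vein injection, sampled at 5 min and 0.25–8 h. Oral gavage: 1,000 mg/kg free base, sampled 1–8 h. Four or five rats per time point, with cardiac blood and cisterna magna CSF. Brains taken with or without saline transcardial perfusion (oral study perfused). LC-MS/MS. AUC by noncompartmental analysis of pooled composite data.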

[22] = AUC ratio in brain to plasma in non-perfused Sprague-Dawley rat at 30 mg/kg, iv; type: ADME, organism-based; set-up: dose 30 mg/kg, route intravenous; conditions: brain and plasma, read-out: Ratio AUC; how it was run: as §1
[23] = AUC (0 to 8 hrs) ratio in cerebrospinal fluid to plasma in perfused Sprague-Dawley rat at 1000 mg/kg, po; type: ADME, organism-based; set-up: dose 1000 mg/kg, route oral; conditions: cerebrospinal fluid and plasma, read-out: Ratio AUC; how it was run: as §4
Brain [24] = test: AUC (0 to 8 hrs) after iv dose in perfused Sprague-Dawley rat brain at 30 mg/kg; conditions: in vivo
Plasma [25] = test: AUC (0 to 8 hrs) after iv dose in perfused Sprague-Dawley rat plasma at 30 mg/kg; conditions: in vivo
Plasma [26] = test: AUC (0 to 8 hrs) after po dose in perfused Sprague-Dawley rat plasma at 1000 mg/kg; conditions: in vivo
Brain [27] = test: AUC (0 to 8 hrs) after iv dose in non-perfused Sprague-Dawley rat brain at 30 mg/kg; conditions: in vivo
Cerebrospinal fluid [28] = test: AUC (0 to 8 hrs) after iv dose in perfused Sprague-Dawley rat cerebrospinal fluid at 30 mg/kg; conditions: in vivo
Cerebrospinal fluid [29] = test: AUC (0 to 8 hrs) after po dose in perfused Sprague-Dawley rat cerebrospinal fluid at 1000 mg/kg; conditions: in vivo
Cerebrospinal fluid [30] = test: AUC (0 to 8 hrs) after iv dose in non-perfused Sprague-Dawley rat cerebrospinal fluid at 30 mg/kg; conditions: in vivo
[31] = Prodrug conversion in 7 days old female rat brain S9 fractions assessed as paranitrophenol generation rate assessed per mg of protein per min; type: ADME, tissue-based
[32] = AUC ratio in cerebrospinal fluid to plasma in Sprague-Dawley rat at 30 mg/kg, iv; type: ADME, organism-based; set-up: dose 30 mg/kg, route intravenous; conditions: cerebrospinal fluid and plasma, read-out: Ratio AUC; how it was run: as §1
Plasma [33] = test: AUC (0 to infinity) in non-perfused Sprague-Dawley rat plasma at 30 mg/kg; conditions: in vivo, iv

| Cmax [1] [ng/mL] | permeability [2] | permeability [3] | permeability [4] | Cmax [5] [ng/mL] | Cmax [6] [ng/mL] | Cmax [7] [ng/g] | Cmax [8] [ng/mL] | Cmax [9] [ng/g] | half-life [10] [h] | half-life [11] [h] | half-life [12] [h] | half-life [13] [h] | half-life [14] [h] | half-life [15] [h] | Cmax [16] [ng/mL] | Cmax [17] [ng/mL] | Cmax [18] [ng/g] | Kp [19] | Ratio AUC [20] | SMILES | further results |
| --- | --- | --- | --- | --- | --- | --- | --- | --- | --- | --- | --- | --- | --- | --- | --- | --- | --- | --- | --- | --- | --- |
| 249 | impermeable | impermeable | impermeable | 72300 | 227 | 1710 | 86300 | 605 | 1.64 | 0.342 | 0.379 | 1.69 | 0.382 | 0.478 | 49700 | 363 | 641 | 0.01 | 0.64 | CCC(CC)O[C@@H]1C=C(C(=O)O)C[C@H](N)[C@H]1NC(C)=O [OSELTAMIVIR CARBOXYLATE] | Ratio AUC (Brain [21]): 3450; Kp [22]: 0.01; Kp [23]: 0.007; AUC (Brain [24]): 305; AUC (Plasma [25]): 33800; AUC (Plasma [26]): 286000; AUC (Brain [27]): 687; AUC (Cerebrospinal fluid [28]): 137; AUC (Cerebrospinal fluid [29]): 1940; AUC (Cerebrospinal fluid [30]): 128 |
| 921 | impermeable | impermeable | impermeable | 12000 | 897 | 712 | 12500 | 491 | 1.35 | 0.813 | 2.45 | 1.59 | 0.812 | 1.51 | 16300 | 1120 | 2310 | 0.12 | 0.55 | CCOC(=O)C1=C[C@@H](OC(CC)CC)[C@H](NC(C)=O)[C@@H](N)C1 [OSELTAMIVIR] | Activity [31]: 92 nmol; AUC (Brain [21]): 13600 ng·h/g; Kp [32]: 0.09; Kp [23]: 0.07; AUC (Plasma [33]): 5330; AUC (Brain [24]): 1160; AUC (Plasma [25]): 5330; AUC (Plasma [26]): 107000; AUC (Brain [27]): 1310; AUC (Cerebrospinal fluid [28]): 472; AUC (Cerebrospinal fluid [29]): 7470; AUC (Cerebrospinal fluid [30]): 450 |
